From ChEMBL document CHEMBL1124394, “Synthesis and biological evaluation of 14-alkoxymorphinans. 2. (-)-N-(cyclopropylmethyl)-4,14-dimethoxymorphinan-6-one, a selective mu opioid receptor antagonist” (J Med Chem, 1989)
Several values for one entry are separate records, joined by “and”; a condition that tells them apart may be missing. Equal values may be shown once.

Assays:
[1] = tested on: Oryctolagus cuniculus; assay: Percent change of volume in the respiratory activity was measured in rabbit at the 1 mg/kg dose given intravenously; type: functional; conditions: route intravenous
Outline: (§1)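 Rabbits were dosed iv in saline (1.5 mL/kg); 1 N HCl was sometimes added to dissolve the compound. Percent change (±SE) in respiratory volume and rate was recorded.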

[2] = tested on: Oryctolagus cuniculus; assay: Percent change of rate in the respiratory activity was measured in rabbit at the 1 mg/kg dose given intravenously; type: functional; conditions: route intravenous; outline: as §1
[3] = target: Delta-type opioid receptor (Rattus norvegicus) (UniProt P33533); conditions: Vas deferens
[4] = target: Kappa-type opioid receptor (Cavia porcellus) (UniProt P41144)
[5] = target: Kappa-type opioid receptor (Mus musculus) (UniProt P33534); conditions: Vas deferens
[6] = target: Mu-type opioid receptor (Cavia porcellus) (UniProt P97266)
[7] = target: Mu-type opioid receptor (Rattus norvegicus) (UniProt P33535); conditions: Vas deferens
[8] = target: Delta-type opioid receptor (Mus musculus) (UniProt P32300); conditions: Vas deferens
[9] = target: Mu-type opioid receptor (Mus musculus) (UniProt P42866); conditions: Vas deferens
[10] = target: Opioid receptor (Rattus norvegicus, UniProt P33533+P34975+P33535); assay: Inhibition of [3H]naloxone binding to opioid receptor in presence of NaCl; type: protein assay
Outline: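 Rat (male F1-albino, 140–180 g) whole brain minus cerebellum, homogenised in ice-cold 50 mmol/L Tris-HCl pH 7.4 with NaCl, centrifuged 18000g 10 min and rehomogenised. Nonspecific binding defined with 1 μmol/L levallorphan. Competitor tested at ≥5 concentrations in duplicate, two independent runs. IC50 taken graphically or from a least-squares sigmoid fit.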

[11] = tested on: Mus musculus; assay: Percent reduction of analgesia induced by U-50,488 at 15 mg/kg after sc administration was measured in mice; type: functional; conditions: route subcutaneous
Outline: (§2)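 Mice received the opioid agonist sc (morphine 10 mg/kg or U-50,488 15 mg/kg), then the test compound sc 20 min later in saline (10 mL/kg). Writhing was then induced with acetic acid. Read-out was percent reduction of agonist-induced analgesia.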

[12] = tested on: Mus musculus; assay: Percent reduction of analgesia induced by morphine at 10 mg/kg after sc administration was measured in mice; type: functional; conditions: route subcutaneous; outline: as §2
[13] = tested on: Oryctolagus cuniculus; assay: Percent change of volume in the respiratory activity was measured in rabbit at the 0.1 mg/kg dose given intravenously; type: functional; conditions: route intravenous; outline: as §1
[14] = tested on: Oryctolagus cuniculus; assay: Percent change of rate in the respiratory activity was measured in rabbit at the 0.1 mg/kg dose given intravenously; type: functional; conditions: route intravenous; outline: as §1
[15] = tested on: Oryctolagus cuniculus; assay: Percent change of rate in the respiratory activity was measured in rabbit at 0.1 mg/kg dose given intravenously; type: functional; conditions: route intravenous; outline: as §1

Sequence of Kappa-type opioid receptor (Cavia porcellus) (P41144 whole entry): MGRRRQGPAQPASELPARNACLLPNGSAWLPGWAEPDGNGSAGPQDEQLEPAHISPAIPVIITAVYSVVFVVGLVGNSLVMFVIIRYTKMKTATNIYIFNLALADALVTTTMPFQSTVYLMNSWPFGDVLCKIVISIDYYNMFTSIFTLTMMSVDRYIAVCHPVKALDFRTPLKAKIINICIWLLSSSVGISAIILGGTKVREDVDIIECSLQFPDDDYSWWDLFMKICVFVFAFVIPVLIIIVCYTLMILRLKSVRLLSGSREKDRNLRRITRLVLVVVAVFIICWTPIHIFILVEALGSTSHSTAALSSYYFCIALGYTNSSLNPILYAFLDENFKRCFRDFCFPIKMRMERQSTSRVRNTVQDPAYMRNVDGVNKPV
Sequence of Kappa-type opioid receptor (Mus musculus) (P33534 whole entry): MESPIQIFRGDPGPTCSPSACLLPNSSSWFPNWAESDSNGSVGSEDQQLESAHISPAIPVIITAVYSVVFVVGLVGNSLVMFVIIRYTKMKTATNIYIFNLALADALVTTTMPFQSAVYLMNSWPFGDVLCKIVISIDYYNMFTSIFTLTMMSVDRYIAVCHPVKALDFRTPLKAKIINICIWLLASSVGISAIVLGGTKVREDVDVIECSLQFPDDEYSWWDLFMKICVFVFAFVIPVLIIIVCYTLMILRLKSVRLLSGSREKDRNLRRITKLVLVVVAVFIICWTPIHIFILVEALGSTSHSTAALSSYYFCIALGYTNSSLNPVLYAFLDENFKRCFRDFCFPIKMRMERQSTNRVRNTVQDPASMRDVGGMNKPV
Sequence of Mu-type opioid receptor (Rattus norvegicus) (P33535 whole entry): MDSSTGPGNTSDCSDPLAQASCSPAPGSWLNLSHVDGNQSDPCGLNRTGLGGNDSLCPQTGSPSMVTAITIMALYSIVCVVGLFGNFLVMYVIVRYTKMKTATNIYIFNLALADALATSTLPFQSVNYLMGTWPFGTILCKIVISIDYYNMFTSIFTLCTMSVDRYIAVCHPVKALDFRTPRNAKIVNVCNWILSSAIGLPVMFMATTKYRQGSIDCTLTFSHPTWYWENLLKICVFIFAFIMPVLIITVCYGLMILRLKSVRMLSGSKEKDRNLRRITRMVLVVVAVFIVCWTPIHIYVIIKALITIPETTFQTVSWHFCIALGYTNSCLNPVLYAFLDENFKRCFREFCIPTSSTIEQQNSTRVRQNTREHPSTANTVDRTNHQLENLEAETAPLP
Sequence of Delta-type opioid receptor (Mus musculus) (P32300 whole entry): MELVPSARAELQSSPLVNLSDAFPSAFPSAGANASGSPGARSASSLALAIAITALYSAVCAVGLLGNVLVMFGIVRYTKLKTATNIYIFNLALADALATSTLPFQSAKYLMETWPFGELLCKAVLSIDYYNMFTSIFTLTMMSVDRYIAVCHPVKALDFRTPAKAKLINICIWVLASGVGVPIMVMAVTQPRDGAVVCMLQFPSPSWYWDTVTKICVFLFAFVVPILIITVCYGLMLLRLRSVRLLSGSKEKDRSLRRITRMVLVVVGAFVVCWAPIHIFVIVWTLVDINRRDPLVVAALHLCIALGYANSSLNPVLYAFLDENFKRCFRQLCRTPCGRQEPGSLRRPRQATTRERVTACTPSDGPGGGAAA
Sequence of Mu-type opioid receptor (Cavia porcellus) (P97266 whole entry): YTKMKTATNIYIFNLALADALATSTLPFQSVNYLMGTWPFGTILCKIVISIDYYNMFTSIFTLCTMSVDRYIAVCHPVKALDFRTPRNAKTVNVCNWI
Sequence of Delta-type opioid receptor (Rattus norvegicus) (P33533 whole entry): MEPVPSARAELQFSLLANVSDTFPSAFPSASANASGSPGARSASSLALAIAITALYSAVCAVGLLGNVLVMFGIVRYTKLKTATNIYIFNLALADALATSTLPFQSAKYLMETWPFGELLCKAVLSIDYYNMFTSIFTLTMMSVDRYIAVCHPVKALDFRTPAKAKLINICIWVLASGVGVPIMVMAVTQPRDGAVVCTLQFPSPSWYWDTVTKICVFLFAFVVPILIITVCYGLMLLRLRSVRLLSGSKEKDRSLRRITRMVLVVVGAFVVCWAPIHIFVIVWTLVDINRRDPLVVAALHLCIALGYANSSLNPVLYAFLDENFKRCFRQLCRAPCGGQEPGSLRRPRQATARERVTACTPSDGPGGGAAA
Sequence of Mu-type opioid receptor (Mus musculus) (P42866 whole entry): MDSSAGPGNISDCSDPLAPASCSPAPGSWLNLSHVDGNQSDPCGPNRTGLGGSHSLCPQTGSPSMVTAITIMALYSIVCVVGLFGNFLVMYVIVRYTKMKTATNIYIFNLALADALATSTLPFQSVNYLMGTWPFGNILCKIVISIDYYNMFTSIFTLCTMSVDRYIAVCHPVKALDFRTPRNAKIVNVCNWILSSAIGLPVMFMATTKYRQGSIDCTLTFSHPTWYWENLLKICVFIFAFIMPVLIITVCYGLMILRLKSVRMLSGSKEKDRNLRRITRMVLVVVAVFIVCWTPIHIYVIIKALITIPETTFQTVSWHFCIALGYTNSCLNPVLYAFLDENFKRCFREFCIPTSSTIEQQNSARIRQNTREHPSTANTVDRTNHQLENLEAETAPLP

COc1cccc2c1[C@]13CCN(CC4CC4)[C@H](C2)[C@]1(OC)CCC(=O)C3 [CYPRODIME]
Volume change [1]: 21%
Rate change [2]: -6.9%
Ke [3]: 4.56 µM
Ke [4]: 1160 nM
Ke [5]: 1550 nM
Ke [6]: 31 nM
Ke [7]: 61.6 nM
Ke [8]: 6.11 µM
Ke [9]: 55.4 nM

C=CCN1CC[C@]23CCCC[C@H]2[C@H]1Cc1ccc(O)cc13 [LEVALLORPHAN]
IC50 [10]: 1.1 nM and 0.54 nM

C=CCN1CC[C@]23c4c5ccc(O)c4O[C@H]2C(=O)CC[C@@]3(O)[C@H]1C5 [NALOXONE]
Reduction [11]: 83%
Reduction [12]: 87%
Volume change [13]: 23%
Rate change [14]: 7.3%

O=C1CC[C@@]2(O)[C@H]3Cc4ccc(O)c5c4[C@@]2(CCN3CC2CC2)[C@H]1O5 [NALTREXONE]
Reduction [11]: 19%
Reduction [12]: 94%
Rate change [15]: 7.5%
